# Experimental data as given in ChEMBL document CHEMBL4616638, “Inhibition of HIV-1 RT activity by a new series of 3-(1,3,4-thiadiazol-2-yl)thiazolidin-4-one derivatives” (Bioorg Med Chem, 2020).
# pEC50, pIC50: −log10 of the molar value.
# Key:
# [1] = system: Human immunodeficiency virus 1; assay: Antiviral activity against HIV1 infected in human MT4 cells assessed as reduction in virus-induced cytopathic effect after 5 days by MTT assay; assay type: functional, organism-based; conditions: Human immunodeficiency virus 1, MT4, 120 h
# In short: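 HIV stock at 100–300 CCID50 added to MT-4 cells (6 × 10^5 cells/ml after centrifugation of exponentially growing cells), compounds as serial 5-fold dilutions in triplicate wells. After 5 days, viability read by MTT reduction at 540 and 690 nm, median of three wells. EC50 taken as concentration reducing virus-induced cytopathic effect by 50%.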
# [2] = biological target: Human immunodeficiency virus type 1 reverse transcriptase (Human immunodeficiency virus 1, UniProt Q72547); assay: Inhibition of wild type recombinant HIV1 reverse transcriptase p66/p51 using poly(rA)/oligo(dT)16 as template/primer measured after 40 mins by picogreen dye-based spectrofluorometric method
# [3] = Cytotoxicity against human MT4 cells assessed as reduction in cell viability after 5 days by MTT assay; assay type: cell-based
# In short: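 Mock-infected MT-4 cells (6 × 10^5 cells/ml) run alongside infected wells, receiving serial 5-fold compound dilutions in triplicate. After 5 days, MTT formazan read at 540 and 690 nm, median of three wells. CC50 is the concentration lowering OD540 of mock-infected control by 50%.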
# [4] = Selectivity index, ratio of CC50 for human MT4 cells to EC50 for antiviral activity againstHIV1 infected in human MT4 cells; assay type: toxicity, cell-based; conditions: read-out: Ratio CC50/EC50
# In short: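 Ratio CC50/EC50, both from the same 5-day MTT run in MT-4 cells, mock-infected versus HIV-infected (100–300 CCID50) wells.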
SMILES,pIC50 [2],pEC50 [1],CC50 at 120 h [3] [µM],selectivity ratio [4]
O=C1CSC(c2ccc(Cl)cc2)N1c1n[nH]c(=S)s1 (stereo unspecified),< 3.44,< 3.71,195,< 1
CS(=O)(=O)c1ccc(NC(=O)CSc2nnc(N3C(=O)CSC3c3cccc(Cl)c3)s2)cc1 (stereo unspecified),4.80,< 3.95,113,< 1
O=C1CSC(c2cccc(Cl)c2)N1c1nnc(S)s1 (stereo unspecified),< 4.00,< 3.62,238,< 1
O=C1CSC(c2ccccc2)N1c1nnc(S)s1 (stereo unspecified),< 4.00,4.49,> 423,13
CS(=O)(=O)c1ccc(NC(=O)CSc2nnc(N3C(=O)CSC3c3ccccc3)s2)cc1 (stereo unspecified),4.39,< 3.88,130,< 1
CS(=O)(=O)c1ccc(NC(=O)CSc2nnc(N3C(=O)CSC3c3ccccc3Cl)s2)cc1 (stereo unspecified),4.93,≤ 3.76,≥ 173,–
O=C1CSC(c2ccccc2Cl)N1c1nnc(S)s1 (stereo unspecified),< 4.00,< 3.70,200,< 1
Cc1ccnc2c1NC(=O)c1cccnc1N2C1CC1 [NEVIRAPINE],–,–,> 15,–

# Continued, in another order:
pIC50 [2],SMILES,pEC50 [1],CC50 at 120 h [3] [µM],selectivity ratio [4]
4.40,CS(=O)(=O)c1ccc(NC(=O)CSc2nnc(N3C(=O)CSC3c3ccc(Cl)cc3)s2)cc1 (stereo unspecified),< 3.94,116,< 1
4.66,NS(=O)(=O)c1ccc(NC(=O)CSc2nnc(N3C(=O)CSC3c3ccccc3Cl)s2)cc1 (stereo unspecified),< 4.73,≥ 18.8,–
4.14,NS(=O)(=O)c1ccc(NC(=O)CSc2nnc(N3C(=O)CSC3c3ccc(Cl)cc3)s2)cc1 (stereo unspecified),≤ 3.65,≥ 222,–
4.72,NS(=O)(=O)c1ccc(NC(=O)CSc2nnc(N3C(=O)CSC3c3cccc(Cl)c3)s2)cc1 (stereo unspecified),< 3.93,118,< 1
4.51,NS(=O)(=O)c1ccc(NC(=O)CSc2nnc(N3C(=O)CSC3c3ccccc3)s2)cc1 (stereo unspecified),< 4.00,99.2,< 1
